Experimental data taken from ChEMBL document CHEMBL4130635, “2,4-Diaminoquinazolines as Dual Toll-like Receptor (TLR) 7/8 Modulators for the Treatment of Hepatitis B Virus” (J Med Chem, 2018).

Legend:
[1] = molecular target: T1, Toll-like receptor 7 (Homo sapiens) (UniProt Q9NYK1); test: Agonist activity at human TLR7 expressed in HEK293 cells assessed as induction of receptor activation incubated for 6 hrs by NF-kappaB-luciferase reporter gene assay; assay type: cell-based
T1 sequence (whole entry): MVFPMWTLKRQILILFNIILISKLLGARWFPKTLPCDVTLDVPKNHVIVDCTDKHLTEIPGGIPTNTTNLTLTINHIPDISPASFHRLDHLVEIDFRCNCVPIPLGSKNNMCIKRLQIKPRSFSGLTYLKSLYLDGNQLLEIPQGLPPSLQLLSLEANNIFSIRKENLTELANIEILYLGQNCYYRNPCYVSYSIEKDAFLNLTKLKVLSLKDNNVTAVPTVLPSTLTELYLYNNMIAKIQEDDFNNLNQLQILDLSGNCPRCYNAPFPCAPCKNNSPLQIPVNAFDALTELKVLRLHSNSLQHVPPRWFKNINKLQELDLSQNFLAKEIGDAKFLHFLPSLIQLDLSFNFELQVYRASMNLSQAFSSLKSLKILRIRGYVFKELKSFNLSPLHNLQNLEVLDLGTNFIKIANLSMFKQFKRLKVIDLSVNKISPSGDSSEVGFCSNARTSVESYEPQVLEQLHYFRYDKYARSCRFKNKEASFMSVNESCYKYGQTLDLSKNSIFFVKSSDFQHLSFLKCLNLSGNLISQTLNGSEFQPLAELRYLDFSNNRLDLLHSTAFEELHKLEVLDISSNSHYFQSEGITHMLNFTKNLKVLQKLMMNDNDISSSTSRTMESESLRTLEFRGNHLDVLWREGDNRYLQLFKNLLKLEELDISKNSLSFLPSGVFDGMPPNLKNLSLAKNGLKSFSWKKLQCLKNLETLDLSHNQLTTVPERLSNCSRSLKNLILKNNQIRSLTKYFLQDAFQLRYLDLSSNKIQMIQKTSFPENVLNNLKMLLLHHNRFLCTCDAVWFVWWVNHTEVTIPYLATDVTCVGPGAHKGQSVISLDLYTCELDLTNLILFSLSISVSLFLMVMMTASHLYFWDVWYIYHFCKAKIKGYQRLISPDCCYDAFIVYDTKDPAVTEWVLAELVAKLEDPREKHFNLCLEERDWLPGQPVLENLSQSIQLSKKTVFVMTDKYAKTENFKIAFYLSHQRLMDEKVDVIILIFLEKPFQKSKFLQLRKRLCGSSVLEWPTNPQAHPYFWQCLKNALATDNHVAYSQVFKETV
In short: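 HEK cell-based assay using a wild-type TLR7 expression vector; a parallel TLR8 vector construct served for selectivity. Results are expressed as lowest effective concentration (LEC), averaged over independent experiments where determined two or more times. A separate HEK 293 cytotoxicity (TOX) assay gave CC50 alongside.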

[2] = molecular target: T2, Toll-like receptor 8 (Homo sapiens) (UniProt Q9NR97); test: Agonist activity at human TLR8 expressed in HEK293 cells assessed as induction of receptor activation incubated for 6 hrs by NF-kappaB-luciferase reporter gene assay; assay type: cell-based
T2 sequence (whole entry): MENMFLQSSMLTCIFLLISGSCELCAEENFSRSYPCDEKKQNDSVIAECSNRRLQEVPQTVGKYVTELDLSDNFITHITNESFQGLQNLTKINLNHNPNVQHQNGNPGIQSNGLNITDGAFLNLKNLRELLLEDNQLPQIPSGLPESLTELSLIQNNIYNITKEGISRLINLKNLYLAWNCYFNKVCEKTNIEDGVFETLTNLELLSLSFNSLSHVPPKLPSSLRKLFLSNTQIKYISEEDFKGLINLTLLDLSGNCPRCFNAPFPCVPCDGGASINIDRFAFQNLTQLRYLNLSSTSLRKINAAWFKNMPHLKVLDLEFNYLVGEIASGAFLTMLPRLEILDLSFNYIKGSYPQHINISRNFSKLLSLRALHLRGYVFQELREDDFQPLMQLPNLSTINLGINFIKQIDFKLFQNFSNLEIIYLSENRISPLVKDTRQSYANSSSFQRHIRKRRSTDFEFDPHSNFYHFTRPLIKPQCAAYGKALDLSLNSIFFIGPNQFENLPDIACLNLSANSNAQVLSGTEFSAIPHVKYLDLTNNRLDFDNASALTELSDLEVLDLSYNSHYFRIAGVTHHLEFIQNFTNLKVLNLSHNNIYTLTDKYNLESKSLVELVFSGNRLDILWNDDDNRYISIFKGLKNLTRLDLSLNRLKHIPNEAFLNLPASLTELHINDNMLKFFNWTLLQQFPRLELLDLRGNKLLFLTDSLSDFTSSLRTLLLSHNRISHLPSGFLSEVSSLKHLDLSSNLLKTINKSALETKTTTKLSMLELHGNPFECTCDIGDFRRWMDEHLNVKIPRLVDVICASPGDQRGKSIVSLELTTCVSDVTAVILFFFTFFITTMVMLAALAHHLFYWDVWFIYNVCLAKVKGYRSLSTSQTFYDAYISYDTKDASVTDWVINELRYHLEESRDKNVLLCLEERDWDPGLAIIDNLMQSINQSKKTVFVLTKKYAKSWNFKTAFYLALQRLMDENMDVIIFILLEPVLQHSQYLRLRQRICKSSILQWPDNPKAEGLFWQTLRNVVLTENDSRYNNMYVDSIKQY

[3] = Cytotoxicity against HEK293 cells assessed as reduction in cell viability after 6 hrs by ATP lite assay; assay type: cell-based; details: human
[4] = molecular target: T1, Toll-like receptor 7 (Homo sapiens); test: Agonist activity at TLR7 in human PBMC assessed as suppression of HCV replicon replication in human HuH7 luc/neo cells harboring RNA encoding bicistronic expression construct comprising wild type HCV type 1b NS3-NS5B regions exposed to conditioned media from compound treated PBMCs after 24 hrs by luciferase reporter gene assay; assay type: cell-based
In short: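 Human PBMCs were incubated with compound. Their medium was then transferred onto an HCV replicon system, so the antiviral read-out reflects interferon and cytokines the PBMCs induced. Values are reported as lowest effective concentration (LEC), averaged when determined in two or more independent experiments.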

[5] = molecular target: Voltage-gated inwardly rectifying potassium channel KCNH2 (Homo sapiens, UniProt Q12809); test: Inhibition of radioligand binding to human ERG expressed in HEK293 cell membranes by scintillation counting method
Chain of Voltage-gated inwardly rectifying potassium channel KCNH2 (Q12809 whole entry): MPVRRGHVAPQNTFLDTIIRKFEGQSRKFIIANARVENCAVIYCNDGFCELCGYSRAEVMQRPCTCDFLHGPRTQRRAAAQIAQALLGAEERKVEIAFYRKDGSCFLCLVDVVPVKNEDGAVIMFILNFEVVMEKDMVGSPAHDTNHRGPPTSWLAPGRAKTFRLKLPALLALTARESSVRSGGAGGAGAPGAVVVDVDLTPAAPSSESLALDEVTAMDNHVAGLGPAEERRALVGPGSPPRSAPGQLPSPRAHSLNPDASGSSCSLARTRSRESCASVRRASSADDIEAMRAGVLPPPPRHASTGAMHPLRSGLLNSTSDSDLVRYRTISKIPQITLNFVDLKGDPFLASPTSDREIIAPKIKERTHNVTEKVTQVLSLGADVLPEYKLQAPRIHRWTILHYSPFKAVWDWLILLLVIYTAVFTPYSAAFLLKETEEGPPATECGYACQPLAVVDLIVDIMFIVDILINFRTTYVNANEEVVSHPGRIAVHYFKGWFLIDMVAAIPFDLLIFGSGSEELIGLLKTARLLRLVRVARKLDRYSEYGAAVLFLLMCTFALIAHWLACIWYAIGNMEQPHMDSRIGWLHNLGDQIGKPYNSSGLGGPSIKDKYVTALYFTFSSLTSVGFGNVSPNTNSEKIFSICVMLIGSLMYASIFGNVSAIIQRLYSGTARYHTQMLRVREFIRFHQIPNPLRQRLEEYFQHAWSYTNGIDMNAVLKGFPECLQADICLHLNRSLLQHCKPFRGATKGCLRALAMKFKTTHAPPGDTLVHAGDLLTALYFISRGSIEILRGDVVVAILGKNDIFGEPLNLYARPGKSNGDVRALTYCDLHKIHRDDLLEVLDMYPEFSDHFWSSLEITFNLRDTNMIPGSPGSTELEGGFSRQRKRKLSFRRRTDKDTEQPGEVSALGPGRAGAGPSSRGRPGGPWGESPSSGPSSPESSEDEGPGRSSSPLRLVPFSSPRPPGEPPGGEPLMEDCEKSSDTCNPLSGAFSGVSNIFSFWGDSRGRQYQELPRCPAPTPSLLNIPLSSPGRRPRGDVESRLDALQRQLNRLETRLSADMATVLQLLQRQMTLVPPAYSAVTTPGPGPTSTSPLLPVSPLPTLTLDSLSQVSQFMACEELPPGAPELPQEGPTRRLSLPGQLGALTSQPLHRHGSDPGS

[6] = Metabolic stability in mouse liver microsomes assessed as compound metabolized at 1 uM after 15 mins; assay type: ADME, microsome; details: read-out: Drug metabolism
In short: (§1)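 Mouse (M) or human (H) liver microsomes incubated with compound at 1 μM; percent metabolized after 15 min.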

[7] = Metabolic stability in human liver microsomes assessed as compound metabolized at 1 uM after 15 mins; assay type: ADME, microsome; details: read-out: Drug metabolism; in short: as §1

## CCC[C@@H](CCO)Nc1nc(N)nc2ccc(OC)cc12
[1]
  MEC: 11.8 µM
[2]
  MEC: 2.97 µM
[3]
  CC50 at 6 h: > 24 µM

## CCC[C@@H](CCO)Nc1nc(N)nc2ccccc12
[1]
  MEC: 0.2 µM
[2]
  MEC: 0.11 µM
[4]
  MEC: 0.38 µM
[3]
  CC50 at 6 h: > 24 µM
[5]
  IC50: 6.8 µM
[6]
  metabolised at 0.25 h, 1 µM: 72%
[7]
  metabolised at 0.25 h, 1 µM: 23%

## CCCC[C@H](CO)Nc1nc(N)nc2ccccc12
[1]
  MEC: 22.5 µM
[2]
  MEC: 0.05 µM
[4]
  MEC: 0.16 µM
[3]
  CC50 at 6 h: > 24 µM

## CCCC[C@@H](CCO)Nc1nc(N)nc2ccc(C)cc12
[1]
  MEC: 0.44 µM
[2]
  MEC: 0.25 µM
[4]
  MEC: 0.14 µM
[3]
  CC50 at 6 h: > 24 µM
[5]
  IC50: 5.4 µM
[6]
  metabolised at 0.25 h, 1 µM: 99%
[7]
  metabolised at 0.25 h, 1 µM: 24%

## CC(C)C[C@@H](CCO)Nc1nc(N)nc2ccccc12
[1]
  MEC: 1.83 µM
[2]
  MEC: 0.69 µM
[4]
  MEC: 0.55 µM
[3]
  CC50 at 6 h: > 24 µM

## CCC[C@@H](CCO)Nc1nc(N)nc2cccc(C)c12
[1]
  MEC: 0.22 µM
[2]
  MEC: 0.14 µM
[3]
  CC50 at 6 h: > 24 µM
[5]
  IC50: 5.5 µM
[6]
  metabolised at 0.25 h, 1 µM: 88%
[7]
  metabolised at 0.25 h, 1 µM: 44%

## CCC[C@@H](CCO)Nc1nc(N)nc2ccc(C)cc12
[1]
  MEC: 0.54 µM
[2]
  MEC: 0.45 µM
[4]
  MEC: 0.39 µM
[3]
  CC50 at 6 h: > 24 µM
[5]
  IC50: 7.2 µM
[6]
  metabolised at 0.25 h, 1 µM: 97%
[7]
  metabolised at 0.25 h, 1 µM: 21%

## CCC[C@@H](CCO)Nc1nc(N)nc2cc(C)ccc12
[1]
  MEC: 0.06 µM
[2]
  MEC: 0.05 µM
[4]
  MEC: 0.39 µM
[3]
  CC50 at 6 h: > 24 µM
[5]
  IC50: 8.1 µM
[6]
  metabolised at 0.25 h, 1 µM: 87%
[7]
  metabolised at 0.25 h, 1 µM: 44%

## CCCC[C@@H](CCO)Nc1nc(N)nc2ccc(F)cc12
[1]
  MEC: 1.59 µM
[2]
  MEC: 0.42 µM
[4]
  MEC: 0.37 µM
[3]
  CC50 at 6 h: > 24 µM
[5]
  IC50: 5.8 µM
[6]
  metabolised at 0.25 h, 1 µM: 63%
[7]
  metabolised at 0.25 h, 1 µM: 33%

## CCC[C@@H](CCO)Nc1nc(N)nc2ccc(F)cc12
[1]
  MEC: 1.05 µM
[2]
  MEC: 0.42 µM
[3]
  CC50 at 6 h: > 24 µM
[6]
  metabolised at 0.25 h, 1 µM: 47%
[7]
  metabolised at 0.25 h, 1 µM: 22%

## CCC[C@@H](CCO)Nc1nc(N)nc2cc(F)ccc12
[1]
  MEC: 0.11 µM
[2]
  MEC: 0.04 µM
[4]
  MEC: 4.8 µM
[3]
  CC50 at 6 h: > 24 µM
[5]
  IC50: 9.1 µM
[6]
  metabolised at 0.25 h, 1 µM: 100%
[7]
  metabolised at 0.25 h, 1 µM: 13%

## CCCC[C@@H](CCO)Nc1nc(N)nc2cc(C)ccc12
[1]
  MEC: 0.03 µM
[2]
  MEC: 0.06 µM
[4]
  MEC: 0.02 µM
[3]
  CC50 at 6 h: > 24 µM
[5]
  IC50: 1.8 µM
[6]
  metabolised at 0.25 h, 1 µM: 98%
[7]
  metabolised at 0.25 h, 1 µM: 70%

## CCCC[C@@H](CCO)Nc1nc(N)nc2cc(F)ccc12
[1]
  MEC: 0.04 µM
[2]
  MEC: 0.03 µM
[4]
  MEC: 0.04 µM
[3]
  CC50 at 6 h: > 24 µM
[6]
  metabolised at 0.25 h, 1 µM: 91%
[7]
  metabolised at 0.25 h, 1 µM: 39%

## CCC[C@@H](CCO)Nc1nc(N)nc2cccc(F)c12
[1]
  MEC: 0.22 µM
[2]
  MEC: 0.02 µM
[3]
  CC50 at 6 h: > 24 µM
[5]
  IC50: 8.9 µM
[6]
  metabolised at 0.25 h, 1 µM: 47%
[7]
  metabolised at 0.25 h, 1 µM: 62%

## CC[C@H](C)[C@@H](CO)Nc1nc(N)nc2ccccc12
[1]
  MEC: 1.34 µM
[2]
  MEC: 0.08 µM
[4]
  MEC: 0.14 µM
[3]
  CC50 at 6 h: > 24 µM

## CCCC[C@@H](CO)Nc1nc(N)nc2ccccc12
[1]
  MEC: 0.24 µM
[2]
  MEC: 0.02 µM
[4]
  MEC: 0.04 µM
[3]
  CC50 at 6 h: > 24 µM

## CCCCNc1nc(N)nc2ccccc12
[1]
  MEC: 0.16 µM
[2]
  MEC: 0.06 µM
[4]
  MEC: 0.03 µM
[3]
  CC50 at 6 h: > 24 µM

## CC(C)C[C@@H](CO)Nc1nc(N)nc2ccccc12
[1]
  MEC: 3.18 µM
[2]
  MEC: 0.45 µM
[4]
  MEC: 0.71 µM
[3]
  CC50 at 6 h: > 24 µM

## CC[C@@H](CO)Nc1nc(N)nc2ccccc12
[1]
  MEC: 3.9 µM
[2]
  MEC: 0.19 µM
[4]
  MEC: 2.3 µM
[3]
  CC50 at 6 h: > 24 µM

## CCCC[C@@H](CCO)Nc1nc(N)nc2cc(OC)ccc12
[1]
  MEC: 0.16 µM
[2]
  MEC: 0.16 µM
[4]
  MEC: 0.04 µM
[3]
  CC50 at 6 h: > 24 µM
[6]
  metabolised at 0.25 h, 1 µM: 80%
[7]
  metabolised at 0.25 h, 1 µM: 37%

## CCC[C@H](CO)Nc1nc(N)nc2ccccc12
[1]
  MEC: > 25 µM
[2]
  MEC: 0.57 µM
[4]
  MEC: 2.36 µM
[3]
  CC50 at 6 h: > 24 µM

## CCC[C@@H](CO)Nc1nc(N)nc2ccccc12
[1]
  MEC: 0.46 µM
[2]
  MEC: 0.01 µM
[4]
  MEC: 0.04 µM
[3]
  CC50 at 6 h: > 24 µM
